Experimental data taken from ChEMBL document CHEMBL1629643, “Naturally occurring Class A ss-lactamases from the Burkholderia cepacia complex” (Antimicrob Agents Chemother, 2009).
≈ marks a conversion by molar mass, not a printed value.

What was measured:
Burkholderia cenocepacia [1] = test: Antimicrobial activity against Burkholderia cenocepacia 07-34 expressing beta-lactamase PenB1; type: functional
Summary of the method: (§1)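 MICs measured by broth microdilution and by Etest on clinical B. cenocepacia isolates grown for 18 h in Trypticase soy broth (30°C and 37°C). Susceptibility was read against CLSI guidelines.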

Burkholderia cenocepacia [2] = test: Antimicrobial activity against Burkholderia cenocepacia 09-54 expressing beta-lactamase PenB2; type: functional; summary of the method: as §1
Burkholderia cenocepacia [3] = test: Antimicrobial activity against Burkholderia cenocepacia 212 expressing beta-lactamase PenB3; type: functional; summary of the method: as §1
Burkholderia cenocepacia [4] = test: Antimicrobial activity against Burkholderia cenocepacia 5007902 expressing beta-lactamase PenB4; type: functional; summary of the method: as §1
Escherichia coli [5] = test: Antimicrobial activity against Escherichia coli TOP10 harboring beta-lactamase PenB1; type: functional
Summary of the method: (§2)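 MICs by broth microdilution and Etest, interpreted per CLSI guidelines. Strains tested were host E. coli TOP10, and TOP10 carrying pBcSau13 (pBK-CMV vector, kanamycin-resistant) holding a Sau3AI fragment of B. cenocepacia 212 DNA that encodes PenB1.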

Escherichia coli [6] = test: Antimicrobial activity against Escherichia coli TOP10; type: functional; summary of the method: as §2
Burkholderia cenocepacia [7] = test: Antimicrobial activity against Burkholderia cenocepacia 07-34 expressing beta-lactamase PenB in presence of 4 ug/ml beta-lactamase inhibitor Tazobactam; type: functional
Summary of the method: (§3)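 Isolates were cultured for 18 h in Trypticase soy broth (30°C and 37°C), then tested by microdilution and Etest. […] MICs were interpreted using CLSI guidelines.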

Burkholderia cenocepacia [8] = test: Antimicrobial activity against Burkholderia cenocepacia 09-54 expressing beta-lactamase PenB2 in presence of 4 ug/ml beta-lactamase inhibitor Tazobactam; type: functional; summary of the method: as §3
Burkholderia cenocepacia [9] = test: Antimicrobial activity against Burkholderia cenocepacia 212 expressing beta-lactamase PenB3 in presence of 4 ug/ml beta-lactamase inhibitor Tazobactam; type: functional; summary of the method: as §3
Burkholderia cenocepacia [10] = test: Antimicrobial activity against Burkholderia cenocepacia 5007902 expressing beta-lactamase PenB4 in presence of 4 ug/ml beta-lactamase inhibitor Tazobactam; type: functional; summary of the method: as §3
Escherichia coli [11] = test: Antimicrobial activity against Escherichia coli TOP10 harboring beta-lactamase PenB1 in presence of 4 ug/ml beta-lactamase inhibitor Tazobactam; type: functional
Summary of the method: (§4)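 E. coli TOP10 host, either plain or carrying the pBK-CMV clone pBcSau13 with the B. cenocepacia 212 insert. MICs by broth microdilution and Etest, read against CLSI guidelines.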

Escherichia coli [12] = test: Antimicrobial activity against Escherichia coli TOP10 in presence of 4 ug/ml beta-lactamase inhibitor Tazobactam; type: functional; summary of the method: as §4
[13] = substrate: CC(=O)OCC1=C(C(=O)O)N2C(=O)[C@@H](NC(=O)Cc3cccs3)[C@H]2SC1; conditions: Burkholderia cenocepacia; 07-34
[14] = substrate: CC(C)(O/N=C(\C(=O)N[C@@H]1C(=O)N2C(C(=O)[O-])=C(C[n+]3ccccc3)CS[C@H]12)c1csc(N)n1)C(=O)O; conditions: Burkholderia cenocepacia; 07-34
[15] = substrate: CC1(C)S[C@@H]2[C@H](NC(=O)Cc3ccccc3)C(=O)N2[C@H]1C(=O)O; conditions: Burkholderia cenocepacia; 07-34
[16] = substrate: CC1(C)S[C@@H]2[C@H](NC(=O)[C@H](C(=O)O)c3ccsc3)C(=O)N2[C@H]1C(=O)O; conditions: Burkholderia cenocepacia; 07-34
[17] = substrate: CC1(C)S[C@@H]2[C@H](NC(=O)[C@H](N)c3ccccc3)C(=O)N2[C@H]1C(=O)O; conditions: Burkholderia cenocepacia; 07-34
[18] = substrate: CCN1CCN(C(=O)N[C@@H](C(=O)N[C@@H]2C(=O)N3[C@@H]2SC(C)(C)[C@@H]3C(=O)O)c2ccccc2)C(=O)C1=O; conditions: Burkholderia cenocepacia; 07-34
[19] = substrate: CO/N=C(\C(=O)N[C@@H]1C(=O)N2C(C(=O)O)=C(COC(C)=O)CS[C@H]12)c1csc(N)n1; conditions: Burkholderia cenocepacia; 07-34
[20] = substrate: CO/N=C(\C(=O)N[C@@H]1C(=O)N2C(C(=O)O)=C(COC(N)=O)CS[C@H]12)c1ccco1; conditions: Burkholderia cenocepacia; 07-34
[21] = substrate: CO/N=C(\C(=O)N[C@@H]1C(=O)N2C(C(=O)[O-])=C(C[N+]3(C)CCCC3)CS[C@H]12)c1csc(N)n1; conditions: Burkholderia cenocepacia; 07-34
[22] = substrate: C[C@@H](O)[C@H]1C(=O)N2C(C(=O)O)=C(SCCNC=N)C[C@H]12; conditions: Burkholderia cenocepacia; 07-34
[23] = substrate: C[C@@H](O)[C@H]1C(=O)N2C(C(=O)O)=C(S[C@@H]3CN[C@H](C(=O)N(C)C)C3)[C@H](C)[C@H]12; conditions: Burkholderia cenocepacia; 07-34
[24] = substrate: C[C@H]1[C@H](NC(=O)/C(=N\OC(C)(C)C(=O)O)c2csc(N)n2)C(=O)N1S(=O)(=O)O; conditions: Burkholderia cenocepacia; 07-34
[25] = substrate: CC(=O)OCC1=C(C(=O)O)N2C(=O)[C@@H](NC(=O)Cc3cccs3)[C@H]2SC1; conditions: Burkholderia cenocepacia; 07-34; remark: listed apart in the source
[26] = substrate: CC(C)(O/N=C(\C(=O)N[C@@H]1C(=O)N2C(C(=O)[O-])=C(C[n+]3ccccc3)CS[C@H]12)c1csc(N)n1)C(=O)O; conditions: Burkholderia cenocepacia; 07-34; remark: listed apart in the source
[27] = substrate: CC1(C)S[C@@H]2[C@H](NC(=O)Cc3ccccc3)C(=O)N2[C@H]1C(=O)O; conditions: Burkholderia cenocepacia; 07-34; remark: listed apart in the source
[28] = substrate: CC1(C)S[C@@H]2[C@H](NC(=O)[C@H](C(=O)O)c3ccsc3)C(=O)N2[C@H]1C(=O)O; conditions: Burkholderia cenocepacia; 07-34; remark: listed apart in the source
[29] = substrate: CC1(C)S[C@@H]2[C@H](NC(=O)[C@H](N)c3ccccc3)C(=O)N2[C@H]1C(=O)O; conditions: Burkholderia cenocepacia; 07-34; remark: listed apart in the source
[30] = substrate: CCN1CCN(C(=O)N[C@@H](C(=O)N[C@@H]2C(=O)N3[C@@H]2SC(C)(C)[C@@H]3C(=O)O)c2ccccc2)C(=O)C1=O; conditions: Burkholderia cenocepacia; 07-34; remark: listed apart in the source
[31] = substrate: CO/N=C(\C(=O)N[C@@H]1C(=O)N2C(C(=O)O)=C(COC(C)=O)CS[C@H]12)c1csc(N)n1; conditions: Burkholderia cenocepacia; 07-34; remark: listed apart in the source
[32] = substrate: CO/N=C(\C(=O)N[C@@H]1C(=O)N2C(C(=O)O)=C(COC(N)=O)CS[C@H]12)c1ccco1; conditions: Burkholderia cenocepacia; 07-34; remark: listed apart in the source
[33] = substrate: CO/N=C(\C(=O)N[C@@H]1C(=O)N2C(C(=O)[O-])=C(C[N+]3(C)CCCC3)CS[C@H]12)c1csc(N)n1; conditions: Burkholderia cenocepacia; 07-34; remark: listed apart in the source
[34] = substrate: C[C@@H](O)[C@H]1C(=O)N2C(C(=O)O)=C(SCCNC=N)C[C@H]12; conditions: Burkholderia cenocepacia; 07-34; remark: listed apart in the source
[35] = substrate: C[C@@H](O)[C@H]1C(=O)N2C(C(=O)O)=C(S[C@@H]3CN[C@H](C(=O)N(C)C)C3)[C@H](C)[C@H]12; conditions: Burkholderia cenocepacia; 07-34; remark: listed apart in the source
[36] = substrate: C[C@H]1[C@H](NC(=O)/C(=N\OC(C)(C)C(=O)O)c2csc(N)n2)C(=O)N1S(=O)(=O)O; conditions: Burkholderia cenocepacia; 07-34; remark: listed apart in the source

## CC(C)(O/N=C(\C(=O)N[C@@H]1C(=O)N2C(C(=O)[O-])=C(C[n+]3ccccc3)CS[C@H]12)c1csc(N)n1)C(=O)O [CEFTAZIDIME]
Burkholderia cenocepacia [1]
  MIC: 4 mg/L (≈ 7.32 µM)
Burkholderia cenocepacia [2]
  MIC: 32 mg/L (≈ 58.5 µM)
Burkholderia cenocepacia [3]
  MIC: 16 mg/L (≈ 29.3 µM)
Burkholderia cenocepacia [4]
  MIC: 0.25 mg/L (≈ 0.457 µM)
Escherichia coli [5]
  MIC: 1 mg/L (≈ 1.83 µM)
Escherichia coli [6]
  MIC: 0.5 mg/L (≈ 0.915 µM)

## CO/N=C(\C(=O)N[C@@H]1C(=O)N2C(C(=O)O)=C(COC(N)=O)CS[C@H]12)c1ccco1 [CEFUROXIME]
Burkholderia cenocepacia [1]
  MIC: 16 mg/L (≈ 37.7 µM)
Burkholderia cenocepacia [2]
  MIC: 512 mg/L (≈ 1210 µM)
Burkholderia cenocepacia [3]
  MIC: 512 mg/L (≈ 1210 µM)
Burkholderia cenocepacia [4]
  MIC: 32 mg/L (≈ 75.4 µM)
Escherichia coli [5]
  MIC: 16 mg/L (≈ 37.7 µM)
Escherichia coli [6]
  MIC: 8 mg/L (≈ 18.9 µM)

## C[C@@H](O)[C@H]1C(=O)N2C(C(=O)O)=C(SCCNC=N)C[C@H]12 [IMIPENEM ANHYDROUS]
Burkholderia cenocepacia [1]
  MIC: 8 mg/L (≈ 26.7 µM)
Burkholderia cenocepacia [2]
  MIC: 16 mg/L (≈ 53.4 µM)
Burkholderia cenocepacia [3]
  MIC: 16 mg/L (≈ 53.4 µM)
Burkholderia cenocepacia [4]
  MIC: 8 mg/L (≈ 26.7 µM)
Escherichia coli [5]
  MIC: 0.5 mg/L (≈ 1.67 µM)

## CCN1CCN(C(=O)N[C@@H](C(=O)N[C@@H]2C(=O)N3[C@@H]2SC(C)(C)[C@@H]3C(=O)O)c2ccccc2)C(=O)C1=O [PIPERACILLIN]
Burkholderia cenocepacia [1]
  MIC: 4 mg/L (≈ 7.73 µM)
Burkholderia cenocepacia [7]
  MIC: 4 mg/L
Burkholderia cenocepacia [2]
  MIC: 512 mg/L (≈ 989 µM)
Burkholderia cenocepacia [8]
  MIC: 256 mg/L
Burkholderia cenocepacia [3]
  MIC: 128 mg/L (≈ 247 µM)
Burkholderia cenocepacia [9]
  MIC: 128 mg/L
Burkholderia cenocepacia [4]
  MIC: 4 mg/L (≈ 7.73 µM)
Burkholderia cenocepacia [10]
  MIC: 4 mg/L
Escherichia coli [5]
  MIC: 8 mg/L (≈ 15.5 µM)
Escherichia coli [11]
  MIC: 4 mg/L
Escherichia coli [6]
  MIC: 2 mg/L (≈ 3.86 µM)
Escherichia coli [12]
  MIC: 2 mg/L

## CC1(C)S[C@@H]2[C@H](NC(=O)[C@H](C(=O)O)c3ccsc3)C(=O)N2[C@H]1C(=O)O [TICARCILLIN]
Burkholderia cenocepacia [1]
  MIC: 512 mg/L (≈ 1330 µM)
Burkholderia cenocepacia [2]
  MIC: 512 mg/L (≈ 1330 µM)
Burkholderia cenocepacia [3]
  MIC: 512 mg/L (≈ 1330 µM)
Burkholderia cenocepacia [4]
  MIC: 512 mg/L (≈ 1330 µM)
Escherichia coli [5]
  MIC: 512 mg/L (≈ 1330 µM)
Escherichia coli [6]
  MIC: 4 mg/L (≈ 10.4 µM)

B1: PenB class A beta-lactamase (Burkholderia cenocepacia), B8R6A5 (protein)
chain: MTYSSKRRTLLLAAATAPLVLTATACASRQAAAPDPATAAAAAAADAMAPAAAAATLADLERDAGGRLGVCAIDTASGRVIEHRAGERFPFCSTFKAMLSAAVLAQSVERPGLLQQRVKYTKADLVNYSPVSEKHVGAGMTVAALCEATIQYSDNSAANLLMKLIGGPSAVTAYARSIGDDAFRLDRWETELNTALPGDPRDTTTPAAMAASIRVLTLGDALPAAQRAQLVAWLRGNKVGDKRIRAGVPAGWTVGDKTGTGDYGTTNDAGVIWPTSRAPIVLAVYYTQTRADARAKDDVIASVARIVAQTFG
[13]
  Km: 100 µM
  kcat: 300 s⁻¹
[14]
  Km: 3000 µM
  kcat: 1.5 s⁻¹
[15]
  Km: 25 µM
  kcat: 130 s⁻¹
[16]
  Km: 60 µM
  kcat: 15 s⁻¹
[17]
  Km: 100 µM
  kcat: 70 s⁻¹
[18]
  Km: 10 µM
  kcat: 5 s⁻¹
[19]
  Km: 150 µM
  kcat: 20 s⁻¹
[20]
  Km: 80 µM
  kcat: 170 s⁻¹
[21]
  Km: 1000 µM
  kcat: 10 s⁻¹
[22]
  Km: 60 µM
  kcat: 0.1 s⁻¹
[23]
  Km: 2500 µM
  kcat: 1 s⁻¹
[24]
  Km: 2500 µM
  kcat: 30 s⁻¹
[25]
  kcat/Km: 3e+06 M⁻¹ s⁻¹
[26]
  kcat/Km: 500000 M⁻¹ s⁻¹
[27]
  kcat/Km: 5.2e+06 M⁻¹ s⁻¹
[28]
  kcat/Km: 250000 M⁻¹ s⁻¹
[29]
  kcat/Km: 700000 M⁻¹ s⁻¹
[30]
  kcat/Km: 500000 M⁻¹ s⁻¹
[31]
  kcat/Km: 130000 M⁻¹ s⁻¹
[32]
  kcat/Km: 2.1e+06 M⁻¹ s⁻¹
[33]
  kcat/Km: 1e+07 M⁻¹ s⁻¹
[34]
  kcat/Km: 2e+06 M⁻¹ s⁻¹
[35]
  kcat/Km: 500 M⁻¹ s⁻¹
[36]
  kcat/Km: 1e+07 M⁻¹ s⁻¹
